Measured values from paper PMC9826439 (Chemistry (Weinheim an Der Bergstrasse, Germany), 2022).

Assays:
[1] = biological target: human cathepsin L (Homo sapiens, UniProt P07711); test: Cathepsin L inhibition assay; format: biochemical; details: ratio of k inac/K i values
Procedure, shortened: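 Commercial human cathepsin; inactivation progress curves recorded for 60 min at five test-compound concentrations, in duplicate. pNA substrates were read at 405 nm (cuvette) and AMC substrates at λex 360/λem 460 nm. kobs came from a non-linear progress-curve fit, and kinac/Ki from a kobs vs [I] fit corrected by [S]/Km. Remaining activity was taken at 5 μM. SR is the ratio of rhodesain to cathepsin kinac/Ki.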

[2] = biological target: rhodesain-like proteases (TbCatLs) in T. b. brucei cell lysate (Trypanosoma brucei brucei, UniProt P14658); test: Competition profiling assay with ABP 7, T. b. brucei cell lysate; format: biochemical; details: T. b. brucei cell lysate 80 μg protein; inhibitor 0.016–10 μM, then ABP 7 5 μM
[3] = biological target: rhodesain (Trypanosoma brucei rhodesiense, UniProt Q95PM0); details: E-64 15 µM preincubated 37 °C 15 min, then ABP 7 15 µM
Sequence of rhodesain (Q95PM0 126-340 limits assumed): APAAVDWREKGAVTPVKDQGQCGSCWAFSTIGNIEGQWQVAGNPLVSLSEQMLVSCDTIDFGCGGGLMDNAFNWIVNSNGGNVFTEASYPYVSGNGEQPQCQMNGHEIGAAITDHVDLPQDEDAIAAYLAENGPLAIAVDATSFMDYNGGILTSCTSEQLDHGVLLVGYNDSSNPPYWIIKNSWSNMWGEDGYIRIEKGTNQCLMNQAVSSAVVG

Sequence of rhodesain-like proteases (TbCatLs) in T. b. brucei cell lysate (P14658 126-450): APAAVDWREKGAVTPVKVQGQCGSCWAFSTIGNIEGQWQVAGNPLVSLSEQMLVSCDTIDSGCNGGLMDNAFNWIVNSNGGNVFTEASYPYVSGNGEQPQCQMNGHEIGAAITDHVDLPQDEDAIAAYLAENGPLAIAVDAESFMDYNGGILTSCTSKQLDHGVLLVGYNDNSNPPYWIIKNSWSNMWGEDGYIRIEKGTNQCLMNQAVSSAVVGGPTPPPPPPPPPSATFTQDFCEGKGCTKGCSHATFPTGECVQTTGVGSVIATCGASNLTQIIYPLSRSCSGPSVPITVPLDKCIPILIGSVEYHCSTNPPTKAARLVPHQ
Sequence of human cathepsin L (P07711 114-333): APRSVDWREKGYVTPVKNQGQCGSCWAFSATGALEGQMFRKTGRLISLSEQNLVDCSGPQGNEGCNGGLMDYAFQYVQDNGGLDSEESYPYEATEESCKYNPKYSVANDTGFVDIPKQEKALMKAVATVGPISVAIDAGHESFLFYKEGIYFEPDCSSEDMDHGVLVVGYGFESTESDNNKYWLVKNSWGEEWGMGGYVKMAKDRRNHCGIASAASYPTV

selectivity ratio (SR rhodesain/cathepsin L) [1] | concentration at which significantly lowered ABP 7 labeling signal was observed [2] | generation of the fluorescent rhodesain-7 adduct [3] | Structure (SMILES)
23.8 | 80 nM |  | Cc1ccc(C[C@H](NC(=O)OC(C)(C)C)C(=O)NC/C=C/S(=O)(=O)c2ccccc2)cc1 [Compound 2, (S,E)‐tert‐Butyl 1‐oxo‐1‐(3‐(phenylsulfonyl)allylamino)‐3‐p‐tolylpropan‐2‐ylcarbamate]
 |  | completely abolished | CC(C)C[C@H](NC(=O)[C@H]1O[C@@H]1C(=O)O)C(=O)NCCCCN=C(N)N [E‐64]
